This note sets out measurements from ChEMBL document CHEMBL4190313, “In vitro targeting of colon cancer cells using spiropyrazoline oxindoles” (Eur J Med Chem, 2017).

The structures appear in SMILES notation. Activity calls are given as the source filed them. The calls are words filed in the database; no cut-off is given here.

The test system of series [1] is HCT-116. Put plainly: Antiproliferative activity against human HCT116 p53+/+ cells after 72 hrs by MTS assay. Format: functional, cell-based. To be noted: HCT-116, 72 h. In outline: (§1)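 Cells allowed to adhere 24 h (1x10⁴/well), then exposed to 0.5-50 μM compound from DMSO stocks (final DMSO ≤0.8% v/v) for 72 h. Viability by MTS bio-reduction to formazan, absorbance 490 nm. IC50 from log(inhibitor) vs response (variable slope) fit, at least three independent experiments; table values mean ± SD of three experiments in duplicate.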
A general note: Tetrazolium dyes change colour on reduction, which living cells bring about.

The test system of series [2] is HCT-116. Kind of series: Cell cycle arrest in human HCT116 p53+/+ cells assessed as accumulation at S phase at IC50 after 48 hrs by propidium iodide staining-based flow cytometric analysis (reference value: 22.67%). Format: functional.
In series [3] the test system is CCD-18Co. Kind of series: Cytotoxicity against human CCD-18Co cells at IC80 after 72 hrs by MTS assay relative to control. Format: cell-based.
For series [4], the system named is HCT-116. Put plainly: Cell cycle arrest in human HCT116 p53+/+ cells assessed as accumulation at G2/M phase at IC50 after 24 hrs by propidium iodide staining-based flow cytometric analysis (reference value: 29.07%). The series is classed as functional. Background: A flow cytometer gives signals particle by particle.
In series [5] the test system is CCD-18Co. Put plainly: Cytotoxicity against human CCD-18Co cells at IC50 after 72 hrs by MTS assay. The series is classed as cell-based.
Series [6] deals with E3 ubiquitin-protein ligase Mdm2 (Homo sapiens) (UniProt Q00987). Put plainly: Inhibition of FAM-tagged p53-based fluorescent probe binding to human His-tagged MDM2 (1 to 118 residues) up to 400 uM after 30 mins by fluorescence polarization assay. In outline:
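Recombinant human His-tagged MDM2 (residues 1-118), final 10 nM, preincubated with 5-FAM-labelled p53-based peptidomimetic probe, final 1 nM (Kd 1.4 ± 0.3 nM). Buffer: 100 mM potassium phosphate pH 7.5, 100 μg/ml bovine γ-globulin, 0.02% sodium azide, 0.01% Triton X-100, final 4% DMSO. Incubated 30 min at room temperature with shaking; polarization read at ex 485/em 530 nm. Inhibition calculated against protein+probe and free-probe controls.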
(In general: Polarisation of emitted light reports the rotation of a fluorescent probe.)

Series [7] concerns HCT-116. Put plainly: Antiproliferative activity against human HCT116 p53-/- cells after 72 hrs by MTS assay. Format: functional, cell-based. As to conditions: HCT-116, 72 h. The procedure, abridged:
as §1

Series [8] relates to HCT-116. Kind of series: Cell cycle arrest in human HCT116 p53+/+ cells assessed as accumulation at S phase at IC50 after 24 hrs by propidium iodide staining-based flow cytometric analysis (reference value: 37.44%). Format: functional.
Series [9] deals with HCT-116. Kind of series: Cell cycle arrest in human HCT116 p53+/+ cells assessed as accumulation at G2/M phase at IC50 after 48 hrs by propidium iodide staining-based flow cytometric analysis (reference value: 26.85%). The series is classed as functional.
Series [10] concerns HCT-116. Put plainly: Induction of apoptosis in human HCT116 p53+/+ cells assessed as early apoptotic cells at IC50 after 72 hrs by Annexin V-FITC/7-AAD staining-based flow cytometric analysis relative to control. Format: functional. In outline: (§2)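 HCT-116 p53+/+ cells (5x10⁴/well) exposed at IC50 or 2xIC50, or DMSO, for 72 h. Medium and Accutase-detached cells pooled, resuspended in PBS/2% FBS, stained with Annexin V/7-AAD reagent 20 min at room temperature in the dark. Flow cytometry, at least 5000 events per sample; mean ± SD of three independent experiments.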

Series [11] deals with HCT-116. Kind of series: Synergistic cytotoxicity against human HCT116 p53+/+ cells at IC10 to IC20 after 72 hrs in presence of 5-FU by MTS assay. Format: functional, cell-based.
Series [12] has as its target T1, Tumour suppressor p53/oncoprotein Mdm2 (Homo sapiens) (UniProt P04637+Q00987). Kind of series: Inhibition of MDM2/p53 interaction in human HCT116 cells assessed as downregulation of MDM2 protein expression at IC50 after 72 hrs by Western blot analysis. Format: cell-based.
In series [13] the target is T1, Tumour suppressor p53/oncoprotein Mdm2 (Homo sapiens). Put plainly: Inhibition of MDM2-V2/V1-p53 (unknown origin) interaction expressed in human HCT116 p53-/- cells at 20 uM after 20 hrs by biomolecular fluorescence complementation-based flow cytometric analysis. Format: cell-based. The procedure, abridged: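 HCT-116 p53-/- cells cotransfected with 1 µg each of V1-p53 and MDM2-V2 Venus BiFC plasmids by lipofection. Medium replaced 4-6 h later and compound added at 5, 10 or 20 μM, or DMSO, for a further 20 h. Cells detached with accutase; Venus fluorescence by flow cytometry, normalized to DMSO (100%). Mean ± SD of three independent experiments.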

The subject of series [14] is HCT-116. Kind of series: Cell cycle arrest in human HCT116 p53+/+ cells assessed as accumulation at G0/G1 phase at IC50 after 24 hrs by propidium iodide staining-based flow cytometric analysis (reference value: 33.49%). The series is classed as functional.
In series [15] the test system is HCT-116. Put plainly: Synergistic cytotoxicity against human HCT116 p53+/+ cells at IC50 after 72 hrs in presence of 5-FU by MTS assay. The series is classed as functional, cell-based.
The target in series [16] is T1, Tumour suppressor p53/oncoprotein Mdm2 (Homo sapiens). Put plainly: Inhibition of MDM2/p53 interaction in human HCT116 cells assessed as upregulation of p53 protein expression at IC50 after 72 hrs by Western blot analysis. The series is classed as cell-based.
In series [17] the test system is HCT-116. Put plainly: Cytotoxicity against human HCT116 p53+/+ cells at IC50 after 72 hrs by LDH release assay. The series is classed as functional, cell-based. The procedure, abridged: (§3)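 HCT-116 p53+/+ cells treated at IC50 or 2xIC50, or DMSO, for 72 h. Supernatant mixed with LDH assay substrate 10-30 min at room temperature in the dark; absorbance 490 nm, 620 nm reference. LDH release normalized to DMSO control; mean ± SEM of three independent experiments.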

Series [18] concerns HCT-116. Kind of series: Cell cycle arrest in human HCT116 p53+/+ cells assessed as accumulation at G0/G1 phase at IC50 after 48 hrs by propidium iodide staining-based flow cytometric analysis (reference value: 50.48%). The series is classed as functional.
The subject of series [19] is HCT-116. Put plainly: Cytotoxicity against human HCT116 p53+/+ cells at 2 times IC50 after 72 hrs by LDH release assay relative to control. The series is classed as functional. The procedure, abridged: as §3
Series [20] deals with HCT-116. Put plainly: Induction of apoptosis in human HCT116 p53+/+ cells assessed as increase in early apoptotic cells at 2 times IC50 after 72 hrs by Annexin V-FITC/7-AAD staining-based flow cytometric analysis. Format: functional, cell-based. In outline: as §2

T1 sequence (P04637 whole entry, looked up): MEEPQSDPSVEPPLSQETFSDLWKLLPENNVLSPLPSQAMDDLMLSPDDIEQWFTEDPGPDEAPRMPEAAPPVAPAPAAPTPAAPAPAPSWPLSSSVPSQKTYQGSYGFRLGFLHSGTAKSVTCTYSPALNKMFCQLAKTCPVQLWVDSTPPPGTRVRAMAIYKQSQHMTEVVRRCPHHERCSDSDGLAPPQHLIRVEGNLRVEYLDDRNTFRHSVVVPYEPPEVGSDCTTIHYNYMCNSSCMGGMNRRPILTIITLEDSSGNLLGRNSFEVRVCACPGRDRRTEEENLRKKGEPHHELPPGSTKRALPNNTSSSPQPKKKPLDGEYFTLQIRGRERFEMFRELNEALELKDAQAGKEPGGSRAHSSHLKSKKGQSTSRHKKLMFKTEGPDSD
T1 sequence (Q00987 whole entry, looked up): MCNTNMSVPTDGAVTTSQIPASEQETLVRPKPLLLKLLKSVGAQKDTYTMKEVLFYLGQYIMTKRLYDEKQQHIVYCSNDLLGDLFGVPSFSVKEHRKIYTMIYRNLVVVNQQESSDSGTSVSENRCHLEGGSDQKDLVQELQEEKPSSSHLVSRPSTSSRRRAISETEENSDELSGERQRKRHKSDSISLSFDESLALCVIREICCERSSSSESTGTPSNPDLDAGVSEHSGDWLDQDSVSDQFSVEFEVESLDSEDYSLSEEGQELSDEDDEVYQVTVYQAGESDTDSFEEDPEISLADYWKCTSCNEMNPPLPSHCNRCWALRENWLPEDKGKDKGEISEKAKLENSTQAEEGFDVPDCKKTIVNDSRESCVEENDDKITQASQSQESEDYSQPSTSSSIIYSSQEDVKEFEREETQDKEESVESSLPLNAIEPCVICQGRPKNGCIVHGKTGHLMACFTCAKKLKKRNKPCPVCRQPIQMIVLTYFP
Chain of E3 ubiquitin-protein ligase Mdm2 (Homo sapiens) (Q00987 whole entry, looked up, the tested form may be a part): as the sequence (Q00987 whole entry, looked up) above

For orientation: IC50 means the concentration needed to halve the response being measured. Read a low IC50 as greater potency in that assay. In turn, `CC(C)(C)C1=NN(c2ccccc2)[C@]2(C(=O)Nc3cc(Cl)ccc32)[C@H]1c1ccccc1` had a 50% inhibitory concentration (IC50) in the series on HCT-116 [1] greater than 20 µM.

Take `O=C1Nc2cc(Cl)c(F)cc2[C@]12[C@@H](c1ccccc1)C(c1ccccc1)=NN2c1ccccc1`: in the series on HCT-116 [1], it took 12.4 µM to reach half-maximal inhibition (IC50).

In turn, `CC(C)(C)C1=NN(c2ccccc2Cl)[C@]2(C(=O)Nc3c(Cl)cccc32)[C@H]1c1ccccc1` yielded a 50% inhibitory concentration (IC50) in the series on HCT-116 [1] of 17.3 µM.

`COc1ccc(C2=NO[C@]3(C(=O)Nc4cc(Br)ccc43)[C@H]2c2ccccc2)cc1`: half-maximal inhibition in the series with HCT-116 [1] (IC50) was put at 33.4 µM.

In turn, `CC(C)(C)C1=NN(c2ccccc2)[C@]2(C(=O)Nc3ccccc32)[C@H]1c1ccccc1` gave an IC50 in the series on HCT-116 [1] greater than 20 µM.

As to `O=C1Nc2ccc(Br)cc2[C@]12[C@@H](c1ccccc1)C(c1ccccc1)=NN2c1ccccc1`, the Activity is given as 15.38% in the series on HCT-116 [2]; 20% in the series on CCD-18Co [3]; 19.55% in the series with HCT-116 [4]; “Non-Toxic” with CCD-18Co [5]; 38.59% in the series with HCT-116 [8]; 15.17% with HCT-116 [9]. The values for the Activity in the series on HCT-116 [10], with HCT-116 [14] and in the series on HCT-116 [18] were 10%, 41.85% and 62%, respectively. In addition, the inhibition result in [6] was “inactive”. In addition, the IC50 in the series with HCT-116 [7] is 14.2 µM; with HCT-116 [1] it was 13.1 µM. Besides, the outcome in the series on HCT-116 [11] was Active. Further, the inhibition result in [12], in series [13] and in [16] was “Active” throughout. In addition, the outcome with HCT-116 [15] and with HCT-116 [17] was inactive. In the series with HCT-116 [19], the “fold change (FC)” value turned out to be 1.5.

`O=C1Nc2cc(Br)ccc2[C@@]12ON=C(c1ccccc1)[C@@H]2c1ccccc1`: the 50% inhibitory concentration (IC50) in the series with HCT-116 [1] came out at 35 µM.

In the series on HCT-116 [1], `O=C1Nc2c(Cl)cccc2[C@]12[C@@H](c1ccccc1)C(c1ccccc1)=NN2c1ccccc1` gave an IC50 of 16.6 µM.

As for `CC(C)(C)C1=NN(c2ccccc2)[C@]2(C(=O)Nc3ccc(Br)cc32)[C@H]1c1ccccc1`, the IC50 in the series with HCT-116 [1] is greater than 20 µM.

Compound `O=C1Nc2cc(Cl)ccc2[C@]12[C@@H](c1ccccc1)C(c1ccccc1)=NN2c1ccccc1` displayed a 50% inhibitory concentration (IC50) in the series with HCT-116 [1] of 16.7 µM.

With `COc1ccc(C2=NN(c3ccccc3)[C@]3(C(=O)Nc4c(Cl)cccc43)[C@H]2c2ccccc2)cc1`, the IC50 with HCT-116 [1] was determined as 15.6 µM.

Take `COc1ccc(C2=NN(c3ccccc3)[C@]3(C(=O)Nc4ccc(Cl)cc43)[C@H]2c2ccccc2)cc1`: the IC50 with HCT-116 [1] turned out to be 10.6 µM.

As to `CC(C)(C)C1=NN(c2ccccc2)[C@]2(C(=O)Nc3ccc(Cl)cc32)[C@H]1c1ccccc1`, the IC50 in the series with HCT-116 [1] was found to be 17 µM.

`O=C1Nc2ccccc2[C@]12[C@@H](c1ccccc1)C(c1ccccc1)=NN2c1ccccc1` had a half-inhibitory concentration (IC50) in the series on HCT-116 [1] greater than 20 µM.

Take `CC(C)(C)C1=NN(c2ccccc2)[C@]2(C(=O)Nc3c(Cl)cccc32)[C@H]1c1ccccc1`: the 50% inhibitory concentration (IC50) with HCT-116 [1] was found to be 13.3 µM.

For `COc1ccc(C2=NN(c3ccccc3)[C@]3(C(=O)Nc4cc(Br)ccc43)[C@H]2c2ccccc2)cc1`, in the series with HCT-116 [1], half-maximal inhibition (IC50) was put at 12.8 µM.

On to `CC(C)(C)C1=NN(c2ccccc2Cl)[C@]2(C(=O)Nc3ccccc32)[C@H]1c1ccccc1`, for which the IC50 in the series on HCT-116 [1] is greater than 20 µM.

On to `O=C1Nc2cc(Cl)ccc2[C@@]12ON=C(c1ccccc1)[C@@H]2c1ccccc1`, for which the IC50 with HCT-116 [1] is 39.8 µM.

On to `COc1ccc(C2=NN(c3ccccc3)[C@]3(C(=O)Nc4cc(Cl)ccc43)[C@H]2c2cccc(Cl)c2)cc1`, for which the Activity with HCT-116 [2] is reported as 20.35%; in the series on CCD-18Co [3], 20%; with HCT-116 [4], 11.33%; with CCD-18Co [5], “Non-Toxic”; in the series on HCT-116 [8], 38.45%; with HCT-116 [9], 24.87%. Further, the Activity was found to be 10% in the series on HCT-116 [10], 50.22% with HCT-116 [14] and 54.78% with HCT-116 [18]. Further, the outcome in the series with HCT-116 [20] was Active. Also, the results for the half-maximal inhibitory concentration (IC50) in the series on HCT-116 [7] and with HCT-116 [1] were 11.6 µM and 10.9 µM, respectively. The inhibition result in series [12], in series [13] and in series [16] was “Active” throughout. Further, the outcome in the series with HCT-116 [17] was inactive. In the series on HCT-116 [19], the “fold change (FC)” value amounted to 1.5.

Take `CC(C)(C)C1=NN(c2ccccc2)[C@]2(C(=O)Nc3cc(Cl)ccc32)[C@H]1c1cccc(Cl)c1`: in the series on HCT-116 [1], it took 18.4 µM to reach half-maximal inhibition (IC50).

In the case of `COc1ccc(C2=NN(c3ccccc3)[C@]3(C(=O)Nc4ccccc43)[C@H]2c2ccccc2)cc1`, half-maximal inhibition with HCT-116 [1] (IC50) required 11.7 µM.

For the compound `CC(C)(C)C1=NN(c2ccccc2)[C@]2(C(=O)Nc3cc(Br)ccc32)[C@H]1c1ccccc1`, in the series on HCT-116 [1], the concentration for half-maximal inhibition (IC50) was greater than 20 µM.

As to `O=C1Nc2cc(Br)ccc2[C@]12[C@@H](c1ccccc1)C(c1ccccc1)=NN2c1ccccc1`, inhibition in the series on HCT-116 [1] was half-maximal at 15.9 µM (IC50).

On to `O=C1Nc2c(Cl)cccc2[C@]12[C@@H](c1ccccc1)C(c1ccccc1)=NN2c1ccccc1Cl`, for which, in the series with HCT-116 [1], the IC50 is greater than 20 µM.

In the series on HCT-116 [1], `O=C1Nc2ccc(Cl)cc2[C@]12[C@@H](c1ccccc1)C(c1ccccc1)=NN2c1ccccc1` registered a concentration for half-maximal inhibition (IC50) of 11 µM.

Consider `CC(C)(C)C1=NN(c2ccccc2Cl)[C@]2(C(=O)Nc3ccc(Cl)cc32)[C@H]1c1ccccc1`, for which the IC50 in the series on HCT-116 [1] was greater than 20 µM.
